From PMC8650835 (International Journal of Nanomedicine, 2021)
Values after ≈ are worked out from the molar mass of the structure shown.

Experiments:
[1] = Aqueous solubility in PBS; type: physicochemical; conditions: pH = 7.4
[2] = in PBS; cited from earlier work
[3] = free CPT; cited from earlier work
[4] = In vivo safety: body weight, H&E histology, blood biochemistry; set-up: species or system BALB/c nude mice; conditions: 10 mg·kg^−1 i.v.
Summary of the method: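 MCF-7 xenografts in BALB/c nude mice: 1×10^6 cells s.c. (alar region), randomised at 100–200 mm3 (n = 6/group). Untreated normal group also included. Body weight recorded every 2 days for 16 days. Day 16: serum ALT, AST, BUN, CRE measured; organs formalin-fixed, paraffin-embedded and H&E-stained.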

| Compound | aqueous solubility [1] [µg/mL] | CPT lactone form remained at equilibrium [2] [%] | half-life of lactone ring hydrolysis [2] [min] | blood circulation half-life (t1/2) [3] [min] | body weights compared to PBS ([4]; MCF-7 tumor-bearing nude mice, p < 0.05) | creatinine (CRE) level compared with the normal group ([4]; day 16, p < 0.001, n = 6) | blood urea nitrogen (BUN) level compared with the normal group ([4]; day 16, p < 0.05, n = 6) | H&E staining of kidney ([4]; characteristic of acute kidney injury) |
| --- | --- | --- | --- | --- | --- | --- | --- | --- |
| CC[C@@]1(O)C(=O)OCc2c1cc1n(c2=O)Cc2cc3ccccc3nc2-1 [CPT, camptothecin] | 3 (≈ 8.61 µM) | 17 | 24 | 9.9 ± 8.04 | – | – | – | – |
| CCc1c2c(nc3ccc(OC(=O)N4CCC(N5CCCCC5)CC4)cc13)-c1cc3c(c(=O)n1C2)COC(=O)[C@]3(O)CC [IR, irinotecan] | – | – | – | – | reduced observably | increased obviously | increased obviously | obvious interstitial inflammatory cell infiltration |
